Data from ChEMBL document CHEMBL4390700, “Design, synthesis and antitumour and anti-angiogenesis evaluation of 22 moscatilin derivatives” (Bioorg Med Chem, 2019).
Active and inactive are the calls of the source. No cut-off for these calls is given here.

How the values were obtained:
A549 = test: Antiproliferative activity against human A549 cells incubated for 72 hrs by MTT assay; assay type: functional, cell-based; conditions: A549, 72 h
Procedure, shortened: (§1)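 5×10³ cells per well preincubated 12 h at 37 °C, 5% CO₂. Medium replaced with fresh medium containing compound at various concentrations, DMSO ≤0.1%, for 72 h at 37 °C. MTT 0.5 mg/mL final added for 2 h; formazan dissolved in DMSO, A570 read; viability expressed relative to untreated cells.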

Danio rerio = species on record: Danio rerio; test: Anti-angiogenic activity in zebrafish-guided angiogenesis model assessed as reduction in inter-segmental blood vessels measured at 72 hpf by fluorescence microscopy; assay type: functional
Procedure, shortened: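 Tg(fli-1:EGFP) zebrafish embryos, dechorionated at 24 hpf, 20 per group, kept in embryo water containing compound at 28.5 °C for a further 48 h. All compounds screened first at 50 μM; active ones titrated for minimum effective dose. At 72 hpf embryos anesthetized in 0.016% tricaine and intersegmental vessels imaged by fluorescence microscopy. SU5416 positive control.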

MKN-45 = test: Antiproliferative activity against human MKN45 cells incubated for 72 hrs by MTT assay; assay type: functional, cell-based; conditions: MKN-45, 72 h; procedure, shortened: as §1
HepG2 = test: Antiproliferative activity against human HepG2 cells incubated for 72 hrs by MTT assay; assay type: functional, cell-based; conditions: HepG2, 72 h; procedure, shortened: as §1
MDA-MB-231 = test: Antiproliferative activity against human MDA-MB-231 cells incubated for 72 hrs by MTT assay; assay type: functional, cell-based; conditions: MDA-MB-231, 72 h; procedure, shortened: as §1
HCT-116 [1] = test: Antiproliferative activity against human HCT116 cells incubated for 72 hrs by MTT assay; assay type: functional, cell-based; conditions: HCT-116, 72 h; procedure, shortened: as §1
HCT-116 [2] = test: Induction of cell cycle arrest in human HCT116 cells assessed accumulation at G2/M phase at 5 uM incubated for 48 hrs by propidium iodide staining based flow cytometry (reference value: 11.88%); assay type: functional
Procedure, shortened: (§2)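 2×10⁵ cells per well, adhered overnight, then treated 48 h at 5 or 10 μM. Cells fixed in cold 70% ethanol overnight, RNase A treated 30 min at 37 °C, PI stained 15 min at 4 °C. DNA content measured by flow cytometry; phase distribution compared with untreated control.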

HCT-116 [3] = test: Induction of apoptosis in human HCT116 cells assessed as early apoptotic cells level at 1 uM incubated for 48 hrs by Annexin V-FITC and propidium iodide staining based flow cytometry; assay type: functional
Procedure, shortened: (§3)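 HCT116 seeded 2 × 10⁵ cells/well, adhered overnight, then exposed to compound for 48 h. Annexin V-FITC/PI double staining, read by flow cytometry. Early apoptotic cells counted as Annexin V+/PI− (lower right quadrant), late apoptotic as Annexin V+/PI+ (upper right). Culture at 37 °C, 5% CO₂, medium with 10% FBS and penicillin/streptomycin, DMSO ≤0.1%.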

HCT-116 [4] = test: Induction of morphological changes in human HCT116 cells assessed as induction of cell distortion at 1 to 10 uM incubated for 48 hrs by Hoechst 33342 staining based fluorescence microscopy; assay type: functional
HCT-116 [5] = test: Induction of cell cycle arrest in human HCT116 cells assessed reduction in accumulation at G1 phase at 5 to 10 uM incubated for 48 hrs by propidium iodide staining based flow cytometry; assay type: functional; procedure, shortened: as §2
HCT-116 [6] = test: Induction of apoptosis in human HCT116 cells assessed as late apoptotic cells level at 10 uM incubated for 48 hrs by Annexin V-FITC and propidium iodide staining based flow cytometry; assay type: functional
Procedure, shortened: (§4)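 2×10⁵ cells per well, adhered overnight, then exposed 48 h to compound at 1, 5 or 10 μM. Annexin V-FITC/PI double staining, read by flow cytometry. Annexin V+/PI− counted as early apoptotic, Annexin V+/PI+ as late. Gambogic acid 1 μM comparator.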

HCT-116 [7] = test: Induction of morphological changes in human HCT116 cells assessed as induction of slow growth at 1 to 10 uM incubated for 48 hrs by Hoechst 33342 staining based fluorescence microscopy; assay type: functional, cell-based
HCT-116 [8] = test: Induction of cell cycle arrest in human HCT116 cells assessed reduction in accumulation at S phase at 5 to 10 uM incubated for 48 hrs by propidium iodide staining based flow cytometry; assay type: functional; procedure, shortened: as §2
HCT-116 [9] = test: Induction of apoptosis in human HCT116 cells assessed as induction of chromatin congregation at 1 to 10 uM incubated for 48 hrs by DAPI staining based fluorescence microscopy; assay type: functional, cell-based; conditions: in the assay text read “Hoechst 33342” for “DAPI”
Procedure, shortened: (§5)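 After 48 h exposure to 1, 5 or 10 μM, nuclei stained with DAPI (methods name Hoechst 33342). Chromatin condensation and nuclear pyknosis scored by fluorescence microscopy at 400× against untreated cells.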

HCT-116 [10] = test: Induction of apoptosis in human HCT116 cells assessed as early apoptotic cells level at 10 uM incubated for 48 hrs by Annexin V-FITC and propidium iodide staining based flow cytometry; assay type: functional; procedure, shortened: as §4
HCT-116 [11] = test: Induction of apoptosis in human HCT116 cells assessed as early apoptotic cells level at 5 uM incubated for 48 hrs by Annexin V-FITC and propidium iodide staining based flow cytometry; assay type: functional; procedure, shortened: as §4
HCT-116 [12] = test: Reduction in alpha-tubulin protein expression in human HCT116 cells at 1 to 10 uM incubated for 48 hrs by Western blot analysis; assay type: functional, cell-based
Procedure, shortened: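 After 48 h treatment, cells lysed in buffer of 100 mM Tris-Cl pH 6.8, 4% SDS, 20% glycerol, 200 mM β-mercaptoethanol, 1 mM PMSF, aprotinin. Lysates spun 12000g for 30 min at 4 °C and protein quantified by BCA. Proteins run on 10% SDS-PAGE, semi-dry transferred to PVDF, probed overnight at 4 °C with anti-α-tubulin 1:1000 and GAPDH 1:1000 loading control, then HRP secondary. ECL detection with densitometry.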

HCT-116 [13] = test: Induction of apoptosis in human HCT116 cells assessed as late apoptotic cells level at 5 uM incubated for 48 hrs by Annexin V-FITC and propidium iodide staining based flow cytometry; assay type: functional; procedure, shortened: as §4
HCT-116 [14] = test: Induction of apoptosis in human HCT116 cells assessed as induction of […] pyknosis at 1 to 10 uM incubated for 48 hrs by DAPI staining based fluorescence microscopy; assay type: functional, cell-based; conditions: in the assay text read “Hoechst 33342” for “DAPI”; procedure, shortened: as §5
[15] = Cytotoxicity against human NCM460 cells assessed as cell viability at 50 uM incubated for 72 hrs by MTT assay; assay type: cell-based; conditions: read-out: Activity
Procedure, shortened: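 NCM460 colon cells exposed to compound at 0.1, 1, 2, 5, 10, 20, 30, 40 and 50 μM; viability expressed as percent. Media carried penicillin G, streptomycin and 10% FBS; culture at 37 °C, 5% CO₂.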

HCT-116 [16] = test: Induction of cell cycle arrest in human HCT116 cells assessed accumulation at G2/M phase at 10 uM incubated for 48 hrs by propidium iodide staining based flow cytometry (reference value: 11.88%); assay type: functional; procedure, shortened: as §2
HCT-116 [17] = test: Induction of apoptosis in human HCT116 cells assessed as late apoptotic cells level at 1 uM incubated for 48 hrs by Annexin V-FITC and propidium iodide staining based flow cytometry; assay type: functional; procedure, shortened: as §3
HCT-116 [18] = test: Induction of morphological changes in human HCT116 cells assessed as induction of tensile deformation at 1 to 10 uM incubated for 48 hrs by Hoechst 33342 staining based fluorescence microscopy; assay type: functional, cell-based

SMILES | IC50 (A549) | MED (Danio rerio) | IC50 (MKN-45) | IC50 (HepG2) | IC50 (MDA-MB-231) | IC50 (HCT-116 [1]) | further results
COc1cc(CCc2ccc(Cl)cc2Cl)cc(OC)c1O | 3.84 µM | 5 to 10 µM | 4.46 µM | 6.74 µM | > 25 µM | 2.98 µM | 
COc1cc(CCc2ccccc2Cl)cc(OC)c1O | 2.13 µM | 0.62 to 1.25 µM | 24.5 µM | 2.19 µM | 21.1 µM | 0.25 µM | Activity (HCT-116 [2]): 85.22%; Activity (HCT-116 [3]): 24.8%; Activity (HCT-116 [4]): Dose-dependent effect; Activity (HCT-116 [5]): Active; Activity (HCT-116 [6]): 37.2%; Activity (HCT-116 [7]): Dose-dependent effect; Activity (HCT-116 [8]): Active; Activity (HCT-116 [9]): Active; Activity (HCT-116 [10]): 36.9%; Activity (HCT-116 [11]): 34.5%; Activity (HCT-116 [12]): Active; Activity (HCT-116 [13]): 22.4%; Activity (HCT-116 [14]): Active; viability at 72 h, 50 µM [15]: 84.4%; Activity (HCT-116 [16]): 82.47%; Activity (HCT-116 [17]): 18.1%; Activity (HCT-116 [18]): Dose-dependent effect
COc1ccc(CCc2ccc([N+](=O)[O-])cc2)cc1OC | > 25 µM | >50 µM | 13.7 µM | 1.6 µM | > 25 µM | 5.97 µM | 
COc1ccc(CCc2ccc(F)cc2)cc1OC | > 25 µM | >50 µM | 3.98 µM | > 25 µM | 0.92 µM | 7.89 µM | 
COc1ccc(CCc2ccccn2)cc1OC | > 25 µM | >50 µM | 11.1 µM | 13.8 µM | 10.5 µM | 0.93 µM | 
COc1cc(CCc2ccc(Cl)cc2)cc(OC)c1O | 22.9 µM | >50 µM | 0.74 µM | 8.78 µM | > 25 µM | 0.33 µM | 
COc1cc(CCc2cc(OC)c(O)c(OC)c2)ccc1O [MOSCATILIN] | 2.1 µM | 2.5 to 5 µM | 3.51 µM | 3.76 µM | 0.082 µM | 2.29 µM | 
COc1cc(CCc2ccccc2)cc(OC)c1O | 10.9 µM | 20 to 25 µM | 1.04 µM | 7.83 µM | > 25 µM | 0.53 µM | 
COc1ccc(CCc2ccccc2)cc1OC | > 25 µM | >50 µM | 21.9 µM | 2.08 µM | > 25 µM | 2.56 µM | 
COc1cc(CCc2ccc([N+](=O)[O-])cc2)cc(OC)c1O | 9.13 µM |  | 15.4 µM | 11 µM | 8.05 µM | 3.16 µM | 
COc1cc(CCc2ccccc2F)cc(OC)c1O | > 25 µM | 10 to 15 µM | > 25 µM | 1.03 µM | 9.22 µM | 0.88 µM | 
COc1ccccc1CCc1cc(OC)c(O)c(OC)c1 | 1.74 µM | 1.25 to 2.5 µM | 2.48 µM | 2.48 µM | > 25 µM | 14.5 µM | 
COc1ccc(CCc2ccccc2Cl)cc1OC | > 25 µM | 20 to 25 µM | 2.04 µM | 4.93 µM | > 25 µM | 6.16 µM | 
COc1cc(CCc2ccc(Br)cc2)cc(OC)c1O | > 25 µM | 2.5 to 5 µM | 1.49 µM | 8.49 µM | > 25 µM | 15.8 µM | 
COc1cc(CCc2ccc(Cl)c(Cl)c2)cc(OC)c1O | 13.4 µM | 20 to 25 µM | 20.6 µM | 16.1 µM | 2.52 µM | 1.86 µM | 
COc1cc(CCc2ccncc2)cc(OC)c1O | > 25 µM | >50 µM | 3.81 µM | 2.17 µM | 6.3 µM | 3.74 µM | 
COc1ccc(CCc2ccc(Cl)cc2)cc1OC | > 25 µM | >50 µM | 1.52 µM | 0.74 µM | 1.25 µM | 0.52 µM | 
CC(C)=CCC[C@]1(C)C=Cc2c(O)c3c(c(CC=C(C)C)c2O1)O[C@]12C(=C[C@@H]4C[C@H]1C(C)(C)O[C@@]2(C/C=C(/C)C(=O)O)C4=O)C3=O [GAMBOGIC ACID] | 1.47 µM |  | 4.27 µM | 2.36 µM | 1.33 µM | 3.11 µM | Activity (HCT-116 [3]): 33%; Activity (HCT-116 [17]): 31.8%
COc1cc(CCc2ccc(F)cc2)cc(OC)c1O | 4.15 µM | >50 µM | 10.7 µM | 5.47 µM | > 25 µM | 1.19 µM | 
COc1cc(CCc2ccccn2)cc(OC)c1O | > 25 µM | 25 to 50 µM | 0.66 µM | 4.84 µM | > 25 µM | 3.06 µM | 
COc1ccc(CCc2ccc(OC)c(OC)c2)cc1O | 4.79 µM | 40 to 50 µM | > 25 µM | 4.05 µM | 0.081 µM | 5.26 µM | 
COc1cc(CCc2cccc(Cl)c2Cl)cc(OC)c1O | 3.99 µM | 5 to 10 µM | 0.011 µM | 4.77 µM | 6.87 µM | 8.78 µM | 
COc1cc(CCc2ccc(OC)c(OC)c2)ccc1O | 3.64 µM | >50 µM | 2.06 µM | 2.27 µM | 1.64 µM | 2.69 µM | 
COc1cc(CCc2cccc(F)c2)cc(OC)c1O | 2.24 µM | 15 to 20 µM | 2.97 µM | 12.4 µM | > 25 µM | 7.57 µM | 
Cc1cc(C)c(/C=C2\C(=O)Nc3ccccc32)[nH]1 [SEMAXANIB] |  | 1.25 to 2.5 µM |  |  |  |  | 
